Data published in ChEMBL document CHEMBL4622987, “Folate Receptor Targeting and Cathepsin B-Sensitive Drug Delivery System for Selective Cancer Cell Death and Imaging” (ACS Med Chem Lett, 2020).

What was measured:
[1] = test system: A549; assay: Cytotoxicity against FR-negative human A549 cells assessed as reduction in cell viability at 20 uM measured after 72 hrs by MTT assay relative to control; type: functional; details: A549, 72 h
How it was run: (§1)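 Cancer or normal human cells were exposed to a range of concentrations for 72 h. Viability was read by MTT assay. IC50 was derived from the concentration–response curves, and percent viability loss was taken at 20 μM.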

[2] = target: T1, Cathepsin B (Homo sapiens, UniProt P07858); assay: (§2) Prodrug release in FR-overexpressing human SKHEP1 cells assessed as cathepsin B-mediated 7-ethyl-10-hydroxycamptothecin accumulation in nucleus at 5 uM incubated for 24 hrs by Hoechst 33342 staining based confocal microscopy; type: ADME, cell-based; details: sk-hep1, 24 h
How it was run: (§3)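 Cells were incubated with 5 μM conjugate for 24 h. Nuclei were counterstained with Hoechst 33342 (1 μg/mL). Cellular fluorescence and its localisation were imaged by confocal microscopy.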

[3] = target: T1, Cathepsin B; assay: as §2, with “preincubated with cathepsin B inhibitor CA-074 Me for 24 hrs followed by compound treatment” for “incubated”; type: ADME, cell-based; details: sk-hep1, 24 h
How it was run: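 SK-Hep-1 cells were pretreated with 20 μM CA-074 Me (cathepsin B inhibitor) for 24 h, then given 5 μM conjugate for 24 h. Nuclei were stained with Hoechst 33342 (1 μg/mL), and cells were imaged by confocal microscopy.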

[4] = target: T1, Cathepsin B; assay: Prodrug release assessed as cathepsin B (unknown origin)-mediated cleavage of GFLG peptide of parent compound by measuring formation of 7-ethyl-10-hydroxycamptothecin at 37 degreeC by fluorescence spectroscopy; type: ADME
How it was run: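 The conjugate was incubated with cathepsin B at 37 °C, alongside an enzyme-free control. Release of free SN38 was followed as the rise in fluorescence over time (λex 365 nm, λem 540 nm).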

[5] = target: T1, Cathepsin B; assay: Prodrug release assessed as cathepsin B (unknown origin)-mediated cleavage of parent compound by measuring retention time of cyclic dipeptide matography-mass spectrometry; type: ADME
[6] = test system: HeLa; assay: Cytotoxicity against FR-positive human HeLa cells assessed as reduction in cell viability measured after 72 hrs by MTT assay; type: functional, cell-based; how it was run: as §1
[7] = test system: SK-HEP1; assay: Cytotoxicity against FR-positive human SKHEP1 cells assessed as reduction in cell viability measured after 72 hrs by MTT assay; type: functional, cell-based; details: SK-HEP1, 72 h; how it was run: as §1
[8] = target: T1, Cathepsin B; assay: Prodrug release assessed as cathepsin B (unknown origin)-mediated cleavage of parent compound by measuring retention time of folic acid linked-glycyl-hydroxypehylalanine by RP-HPLC analysis/mass spectrometry; type: ADME
How it was run: (§4)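 The cathepsin B digest of the conjugate was analysed by analytical RP-HPLC with mass spectrometry. Cleavage products were assigned from their retention times and [M+H]+ or [M+Na]+ ions.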

[9] = target: T1, Cathepsin B; assay: Prodrug release in FR-overexpressing human SKHEP1 cells assessed as cathepsin B-mediated 7-ethyl-10-hydroxycamptothecin accumulation in nucleus at 5 uM preincubated with folic acid for 1 hr followed by compound treatment for 24 hrs by Hoechst 33342 staining based confocal microscopy; type: ADME, cell-based; details: sk-hep1, 24 h
How it was run: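 SK-Hep-1 cells were pre-exposed to 3 mM free folic acid for 1 h to block the folate receptor, then given 5 μM conjugate for 24 h. Hoechst 33342 (1 μg/mL) was used as the nuclear stain, with confocal microscopy read-out.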

[10] = Drug uptake in folate receptor negative human 16HBE cells assessed as accumulation of compound at 5 uM incubated for 24 hrs by Hoechst 33342 staining based confocal microscopy; type: ADME, cell-based; details: 16hbe14o-; how it was run: as §3
[11] = Cytotoxicity against human 16HBE cells assessed as reduction in cell viability at 20 uM measured after 72 hrs by MTT assay relative to control; type: cell-based; details: 16HBE (16HBE14o-) cells, read-out: INH; how it was run: as §1
[12] = target: T1, Cathepsin B; assay: Prodrug release assessed as cathepsin B (unknown origin)-mediated cleavage of GFLG peptide of parent compound by measuring formation of 7-ethyl-10-hydroxycamptothecin at 37 degreeC in presence of cathepsin B inhibitor CA-074 Me by fluorescence spectroscopy; type: ADME
[13] = Retention time of the compound by RP-HPLC analysis/mass spectrometry; type: physicochemical
[14] = test system: SiHa; assay: Cytotoxicity against FR-positive human SiHa cells assessed as reduction in cell viability measured after 72 hrs by MTT assay; type: functional, cell-based; how it was run: as §1
[15] = Drug uptake in folate receptor negative human A549 cells assessed as accumulation of compound in lysosomes by measuring fluorescence intensity at 5 uM incubated for 24 hrs by Hoechst 33342 staining based confocal microscopy; type: ADME, cell-based; details: a549, 24 h; how it was run: as §3
[16] = target: T1, Cathepsin B; assay: Prodrug release assessed as cathepsin B (unknown origin)-mediated cleavage of GFLG peptide of parent compound by measuring retention time of 7-ethyl-10-hydroxycamptothecin by RP-HPLC analysis/mass spectrometry; type: ADME; how it was run: as §4
[17] = test system: 16HBE14o-; assay: Cytotoxicity against human 16HBE cells assessed as reduction in cell viability measured after 72 hrs by MTT assay; type: cell-based
[18] = test system: A549; assay: Cytotoxicity against FR-negative human A549 cells assessed as reduction in cell viability measured after 72 hrs by MTT assay; type: functional, cell-based; details: A549, 72 h

SMILES	inhibition at 20 µM [1] [%]	Drug metabolism [2]	Drug metabolism [3]	Drug metabolism [4]	Retention_time [5] [min]	IC50 [6] [nM]	IC50 [7] [nM]	Retention_time [8] [min]	Drug metabolism [9]	Drug uptake [10]	cytotoxicity at 72 h, 20 µM [11] [%]	Drug metabolism [12]	Retention_time [13] [min]	IC50 [14] [nM]	Drug uptake [15]	Retention_time [16] [min]	IC50 [17] [nM]	IC50 [18] [nM]
CCc1c2c(nc3ccc(OCc4ccc(NC(=O)CNC(=O)[C@H](CC(C)C)NC(=O)[C@H](Cc5ccccc5)NC(=O)CNC(=O)COCCOCCOCCOCc5cn(CCOCCOCCOCCNC(=O)CC[C@H](NC(=O)c6ccc(NCc7cnc8nc(N)[nH]c(=O)c8n7)cc6)C(=O)O)nn5)cc4)cc13)-c1cc3c(c(=O)n1C2)COC(=O)[C@]3(O)CC	51	Metabolite_Detected	Metabolite_Notdetected	Metabolite_Detected	34	2000 to 3000	2000 to 3000	21.4	Metabolite_Notdetected	Not Active	24	Metabolite_Notdetected	26.4	2000 to 3000	Not Active	23.6		
CCc1c2c(nc3ccc(O)cc13)-c1cc3c(c(=O)n1C2)COC(=O)[C@]3(O)CC [7-ETHYL-10-HYDROXYCAMPTOTHECIN]						300 to 1000	300 to 1000							300 to 1000			300 to 1000	300 to 1000
